# Measurements from different studies.
# Each line is one published result; the experiments were not run side by side.
# Target: Serine/threonine-protein kinase 17A (STK17A, Homo sapiens, UniProt Q9UEE5)
# Sequence (Q9UEE5 1-414, as in one of the studies): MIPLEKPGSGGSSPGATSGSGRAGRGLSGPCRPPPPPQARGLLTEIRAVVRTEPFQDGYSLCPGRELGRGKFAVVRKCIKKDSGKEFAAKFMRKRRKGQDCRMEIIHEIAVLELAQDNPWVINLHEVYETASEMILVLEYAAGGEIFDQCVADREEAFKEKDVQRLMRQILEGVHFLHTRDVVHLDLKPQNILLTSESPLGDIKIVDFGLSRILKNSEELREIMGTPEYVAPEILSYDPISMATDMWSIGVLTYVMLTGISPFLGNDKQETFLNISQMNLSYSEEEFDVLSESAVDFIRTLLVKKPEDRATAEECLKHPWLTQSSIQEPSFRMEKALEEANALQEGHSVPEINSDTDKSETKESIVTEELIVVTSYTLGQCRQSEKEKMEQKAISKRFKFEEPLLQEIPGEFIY
SMILES,test,conditions,remaining binding [%]
Cc1cnc(Nc2ccc(C(=O)N3CCC(N4CCCC4)CC3)cc2)nc1-c1cc2ccccc2s1,"binding, competition with immobilised ligand",1 µM,0.1
Cn1nc(C(=O)NCc2ccc(C(=O)O)cc2)cc1-c1ccc2[nH]ccc2c1,"cell-free assay, competition with immobilised ligand",0.1 µM,92
COc1cnc(Nc2cccc(S(N)(=O)=O)c2)nc1N1CCN(c2ccccc2)CC1,"binding, competition with immobilised ligand",1 µM,100
O=C(Nc1c[nH]nc1C(=O)NC1CCNCC1)c1cc(F)cc(F)c1,"binding, competition with immobilised ligand",1 µM,95
COc1ccc2c(O[C@@H]3C[C@H]4C(=O)N[C@]5(C(=O)O)CC5/C=C\CCCCC[C@H](NC(=O)OC5CCCC5)C(=O)N4C3)cc(-c3csc(NC(=O)C(C)C)n3)nc2c1C (stereo partly shown),"cell-free assay, competition with immobilised ligand",1 µM,99
O=C(c1ccc(Nc2ncc(Cl)c(-c3ccc(Cl)s3)n2)cc1)N1CCC(N2CCCC2)CC1,"binding, competition with immobilised ligand",1 µM,0.8
C[C@H]1CCN(c2nccc(-c3cnn4ncccc34)n2)C1,binding,1 µM,13
COc1ncc2cc3ccccc3nc2c1C#N,"cell-free assay, competition with immobilised ligand",5 µM,100
CCN1CCN(Cc2ccc(C(=O)Nc3ccc(C)c(Oc4ccc5c(c4)CC(=O)N5)c3)cc2C(F)(F)F)CC1,"binding, competition with immobilised ligand",1 µM,100
CN(C)c1nccc(-c2cnc3ncccn23)n1,binding,1 µM,100
O=C(NCc1ncc(C(F)(F)F)cc1Cl)c1ccc2c(c1)C1(CCS(=O)(=O)CC1)[C@@H](C1CC1)N2S(=O)(=O)c1ccc(F)cc1,"cell-free assay, competition with immobilised ligand",1 µM,73
N[C@H]1CCN(c2nccc(-c3cnn4ncccc34)n2)C1,binding,1 µM,100
O=C(Nc1cccnn1)N1CCC(=Cc2cccc(Oc3ccc(C(F)(F)F)cn3)c2)CC1,"cell-free assay, competition with immobilised ligand",1 µM,79
Nc1ncc2c(n1)-c1c([nH]c3ccc(C#CC4CC4)cc13)CCCC2,"binding, competition with immobilised ligand",1 µM,98
CNC(=O)Nc1ccc2c(c1)CC[C@@]21OC(=O)N(CC(=O)N(Cc2ccc(F)cc2)[C@@H](C)C(F)(F)F)C1=O,"cell-free assay, competition with immobilised ligand",1 µM,100
C=CC(=O)N1CCC(C(=O)NCC(=O)N2CCN(c3nc(-c4cnc(N)nc4C(F)F)nc(N4CCOCC4)n3)CC2)CC1,"binding, competition with immobilised ligand",1 µM,100
c1cnn2ncc(-c3ccnc(N4CCC45COC5)n3)c2c1,binding,1 µM,100
CC1=C(C#N)[C@@H](c2ccc3[nH]nc(C)c3c2)C(C#N)=C(c2ccc(Cl)cc2)N1,"cell-free assay, competition with immobilised ligand",1 µM,100
F[C@@H]1CCN(c2nccc(-c3cnn4ncccc34)n2)C1,binding,1 µM,100
c1cncc(-c2cccc(Nc3nccc(NC4CCCCC4)n3)c2)c1,"binding, competition with immobilised ligand",10 µM,47
Cc1cnn2ncc(-c3ccnc(N(C)C)n3)c2c1,binding,1 µM,86
O=C(NCCCN1CCOCC1)c1ccc(Nc2nccc(-c3cc4ccccc4s3)n2)cc1,"binding, competition with immobilised ligand",1 µM,0
